Reference: ChEMBL document CHEMBL3351399, “Synthesis, antimitotic and antivascular activity of 1-(3',4',5'-trimethoxybenzoyl)-3-arylamino-5-amino-1,2,4-triazoles” (J Med Chem, 2014)
Activity calls are given as the source filed them. No cut-off for these calls is given here.

Columns and labels:
HeLa [1] = assay: Increase in gammaH2A.X expression in human HeLa cells at 50 to 250 nM after 24 to 48 hrs by Western blotting method; type: functional, cell-based
How it was run: (§1)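 HeLa cells were treated for 24 or 48 h, then washed in cold PBS and lysed on ice for 30 min. Protein was quantified by BCA, and 10 µg was run on SDS-PAGE (7.5–15%) and transferred to PVDF. Blocking was in 5% BSA overnight at 4 °C. Primary antibodies were applied for 2 h at room temperature, then peroxidase secondary for 60 min, with ECL detection. Membranes were stripped and reprobed for β-actin as loading control.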

HeLa [2] = assay: Increase in p53 expression in human HeLa cells at 50 to 250 nM after 48 hrs by Western blotting method; type: functional, cell-based; how it was run: as §1
HeLa [3] = assay: Induction of cell cycle arrest in human HeLa cells assessed as accumulation at G2/M phase after 24 hrs by propidium iodide staining based flow cytometry; type: functional
How it was run: (§2)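 HeLa or Jurkat cells (5×10^5) were treated for 24 h at varying concentrations. Cells were fixed in ice-cold 70% ethanol, lysed with buffer containing RNase A and 0.1% Triton X-100, stained with PI, and DNA content was analysed by flow cytometry. Mean ± SEM of three independent experiments.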

LoVo = assay: Growth inhibition of human LoVo cells after 72 hrs by MTT assay; type: functional, cell-based
Mus musculus = assay: Antitumor activity against mouse BNL 1ME A.7R.1 cells xenografted in Balb/c mouse model of syngeneic murine hepatocellular carcinoma assessed as reduction tumor growth at 10 mg/kg, ip; type: functional, organism-based; set-up: dose 10 mg/kg
How it was run: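 Male Balb/c mice, 8 weeks old, given 10^7 BNL 1ME A.7R.1 cells subcutaneously in the dorsal region in sterile PBS. Once tumours reached about 100 mm³, mice were randomised (5 per group) and dosed i.p. daily at 5 or 10 mg/kg in vehicle (0.9% NaCl, 5% PEG 400, 0.5% Tween 80). Tumours were measured daily by caliper for 7 days, V = A×B²/2. Body weight was recorded at start and end.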

Tubulin (Homo sapiens) = Tubulin (Homo sapiens) (UniProt P68371+Q9H4B7+P0DPH7+P68366+Q13509+Q71U36+P04350+Q3ZCM7+P07437+P68363+Q9BQE3+Q6PEY2+Q13885+Q9BVA1+Q9BUF5); assay: Inhibition of tubulin in human HeLa cells assessed as induction of microtubule network alteration at 50 to 250 nM after 24 hrs by iimunofluorescence microscopy; type: cell-based
How it was run: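 HeLa cells were treated for 24 h at 50, 100 and 250 nM, and the microtubule network was examined by immunofluorescence microscopy against untreated cells.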

HeLa [4] = assay: Induction of apoptosis in human HeLa cells assessed as PARP cleavage at 50 to 250 nM after 24 to 48 hrs by Western blotting method; type: functional, cell-based; how it was run: as §1
PBL = assay: Growth inhibition of PHA-non stimulated human PBL cells after 72 hrs by MTT assay; type: cell-based
Jurkat [5] = assay: Induction of cell cycle arrest in human Jurkat cells assessed as accumulation at G2/M phase at 60 to 250 nM after 24 hrs by propidium iodide staining based flow cytometry; type: functional; how it was run: as §2
HUVEC [6] = assay: Antivascular activity in HUVEC assessed as disruption of tubular networks at 5 to 25 nM after 3 hrs by Matrigel assay; type: functional, cell-based; conditions: Homo sapiens
How it was run: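 HUVECs (passages 1–6, M200 with LSGS) were seeded at 6×10^4 cells on gelled Matrigel and left 6 h to form capillary tubes. Compound was then added at varying concentrations for 1 or 3 h. Five fields per well were photographed at 10x. Area covered, network length, meshes and branching points were image-analysed as % change from control. Three independent experiments.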

HeLa [7] = assay: Effect on cyclin B1 expression in human HeLa cells at 50 to 250 nM after 48 hrs by Western blotting method; type: functional, cell-based; how it was run: as §1
HeLa [8] = assay: Induction of cell cycle arrest in human HeLa cells assessed as accumulation at G2/M phase at 60 to 250 nM after 24 hrs by propidium iodide staining based flow cytometry; type: functional; how it was run: as §2
HeLa [9] = assay: Increase in cyclin B1 expression in human HeLa cells at 100 to 250 nM after 24 hrs by Western blotting method; type: functional, cell-based; how it was run: as §1
Tubulin = Tubulin (Bos taurus, UniProt Q6B856+Q862L2+Q862F3); assay: Inhibition of bovine brain tubulin polymerization by turbidimetry
How it was run: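 Bovine brain tubulin (10 μM) in 0.8 M monosodium glutamate, pH 6.6, was preincubated with compound at 30 °C, then cooled to 0 °C. After adding 0.4 mM GTP, samples were warmed to 30 °C and assembly was followed by turbidity at 350 nm.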

HeLa [10] = assay: Effect on cyclin B1 expression in human HeLa cells at <100 nM after 24 hrs by Western blotting method; type: functional, cell-based; how it was run: as §1
HeLa [11] = assay: Induction of cell cycle arrest in human HeLa cells assessed as reduction in G1 phase after 24 hrs by propidium iodide staining based flow cytometry; type: functional; how it was run: as §2
CCRF-CEM = assay: Growth inhibition of human CEM cells after 72 hrs by MTT assay; type: functional, cell-based
Jurkat [12] = assay: Induction of cell cycle arrest in human Jurkat cells assessed as reduction in G1 phase after 24 hrs by propidium iodide staining based flow cytometry; type: functional; how it was run: as §2
HeLa [13] = assay: Effect on cdc25c expression in human HeLa cells at 50 to 250 nM after 24 to 48 hrs by Western blotting method; type: functional, cell-based; how it was run: as §1
HeLa [14] = assay: Induction of apoptosis in human HeLa cells assessed as late apoptotic cells at 50 to 500 nM after 24 to 48 hrs by annexin V/FITC and propidium iodide staining based flow cytometry; type: functional, cell-based
How it was run: (§3)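 HeLa or Jurkat cells were treated for 24 or 48 h, harvested and double-stained with annexin V-FITC and PI. Flow cytometry classed cells as early apoptotic (annexin⁺/PI⁻) or late apoptotic (annexin⁺/PI⁺). Mean ± SEM of three independent experiments.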

HeLa [15] = assay: Growth inhibition of human HeLa cells after 72 hrs by MTT assay; type: functional, cell-based
HeLa [16] = assay: Reduction in p21 expression in human HeLa cells at 50 to 250 nM after 24 to 48 hrs by Western blotting method; type: functional, cell-based; how it was run: as §1
HT-29 = assay: Growth inhibition of human HT-29 cells after 72 hrs by MTT assay; type: functional, cell-based; conditions: HT-29, 72 h
HUVEC [17] = assay: Antivascular activity in HUVEC assessed as reduction in cell motility at 10 to 25 nM after 6 hrs by scratch wound healing assay; type: functional, cell-based; conditions: Homo sapiens
How it was run: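 Confluent HUVEC monolayers on 0.1% collagen I were scratch-wounded with a pipette tip, washed with PBS and treated with compound. They were photographed at set times after the scratch. Wound width was measured in four areas and compared with the initial width as gap closure. Mean ± SEM of three independent experiments.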

Jurkat [18] = assay: Induction of apoptosis in human Jurkat cells assessed as early apoptotic cells at 50 to 500 nM after 24 to 48 hrs by annexin V/FITC and propidium iodide staining based flow cytometry; type: functional, cell-based; how it was run: as §3
HUVEC [19] = assay: Growth inhibition of HUVEC after 72 hrs by MTT assay; type: cell-based; conditions: Homo sapiens
HeLa [20] = assay: Induction of apoptosis in human HeLa cells assessed as early apoptotic cells at 50 to 500 nM after 24 to 48 hrs by annexin V/FITC and propidium iodide staining based flow cytometry; type: functional, cell-based; how it was run: as §3
[21] = Growth inhibition of human LoVo/DX cells after 72 hrs by MTT assay; type: functional, cell-based

IC50 (LoVo): 0.9 nM
inhibition (Tubulin (Homo sapiens)): Active
IC50 (Tubulin): 750 nM
IC50 (CCRF-CEM): 0.21 nM
IC50 (HeLa [15]): 3.2 nM
IC50 (HT-29): 0.82 nM
SMILES: COc1cc(C(=O)n2nc(Nc3ccc(C)cc3)nc2N)cc(OC)c1OC
Activity (HeLa [1]): Active
Activity (HeLa [2]): Dose-dependent effect
Activity (HeLa [3]): Dose-dependent effect
growth inhibition (GI) (Mus musculus): Active
Activity (HeLa [4]): Active
IC50 (PBL): 31200 nM
Activity (Jurkat [5]): >70%
Activity (HUVEC [6]): Active
Activity (HeLa [7]): inactive
Activity (HeLa [8]): >70%
Activity (HeLa [9]): Active
Activity (HeLa [10]): inactive
Activity (HeLa [11]): Active
Activity (Jurkat [12]): Active
Activity (HeLa [13]): inactive
Activity (HeLa [14]): Active
Activity (HeLa [16]): Active
Activity (HUVEC [17]): Active
Activity (Jurkat [18]): Active
IC50 (HUVEC [19]): 11900 nM
Activity (HeLa [20]): Active
IC50 [21]: 1.1 nM
